Measured values: PubChem BioAssay
Inconclusive results are not listed.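 The calls were made as follows, unless noted: active = viability increase at or above a cutoff of the median across tested compounds plus 3 SD (cut at about 8.5% in these data, passing the limit was not always enough); inconclusive = some gains above the cutoff, reason not given; inactive = the rest.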

What was measured:
[1] = S. cerevisiae growth inhibition in permissive medium (OD615), pilot counter-assay for S. cerevisiae lifespan shortening project, permissive growth control (AID 705;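 active = growth inhibition above 25% in both replicates, a cutoff set 3 SD above the mean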); details: OD615, 24 h, at 10 µM, hits give high values
Procedure, shortened: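 assay system = Saccharomyces cerevisiae strain carrying genetically modified DeaD replicative-lifespan system | medium = SC raffinose/galactose permissive medium | dosing = 10 µM single dose, 0.25% DMSO | schedule = 24 h compound exposure at 30 °C after 4 h pre-growth | measured by = OD at 615 nm | read-out basis = growth inhibition from lowered OD615 after 24 h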

[2] = S. cerevisiae growth inhibition in restrictive medium, OD615, pilot screen, restrictive growth control, yeast lifespan reduction project (AID 706;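 active = growth inhibition above a set limit, 3 SD over mean compound inhibition, in both replicates, cut at about 43% in these data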;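 also: modified DeaD lifespan yeast strain shifted to restrictive glucose medium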); details: OD615, 48 h, at 10 µM, hits give high values
Procedure, shortened: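 Buffer or medium: CSMM-D glucose medium. Material: genetically modified Saccharomyces cerevisiae, DeaD replicative lifespan assay strain. Times: 48 h compound exposure at 30 °C. Measured by: optical density at 615 nm.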

[3] = doxorubicin toxicity protection in MRP-1 cells – H69AR cells, CellTiter-Glo, duplicate, MRP-1 activator project, pilot screen (AID 807); details: H69AR viability with doxorubicin, CellTiter-Glo luminescence; at 10 µM; hits give high values;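 also: compound pretreatment 18-22 h then 72 h combined with doxorubicin; 0% = doxorubicin alone and 100% = vehicle without doxorubicin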
[4] = viability of HCT116 without oncogenic beta-catenin – human colon tumor cells, pilot screen (AID 823;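 active = cell viability at or below a set limit in both duplicate runs, the limit being the all-compound median minus 4 SD, cut at about 23% in these data, passing the limit was not always enough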;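 also: 0% = wells killed by 20 µM Hyamine and 100% = untreated DMSO cell wells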); details: HCT116 beta-catenin knockout viability, CellTiter-Glo, 60 h; at 10 µM; hits give low values
[5] = viability of PTEN-null HCT116 cells – cell-based, HCT116 clonal line, CellTiter-Glo, pilot screen (AID 824;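 active = viability at or below 27.92% in each of two runs, the all-compound median minus 4 SD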;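 also: 0% = 20 µM Hyamine control and 100% = vehicle cell control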); details: HCT116 PTEN-deleted viability, 60 h, at 10 µM, hits give low values
[6] = RAM pathway blockade in budding yeast – dse1pr::URA3 reporter, 5-FOA selection, pilot screen (AID 869;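 active = inhibition over a set limit, the all-compound mean plus 3 SD, in both replicate runs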;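 also: 0% = DMSO wells with no growth and 100% = 10 µM 1-NA-PP1 with full growth; RAM network block rescues cells from 5-FOA so hits raise OD615 growth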); details: S. cerevisiae dse1pr::URA3 5-FOA growth, OD615, 2 d; at 10 µM; hits give high values; strain carries analog-sensitive mutant Cbk1 kinase
[7] = RAM signaling pathway blockade in yeast – S. cerevisiae, Pdr1DBD-CYC8 efflux-inhibited sensitized strain, primary screen (AID 1298;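 active = RAM network inhibition above 8.4% in each of two replicates, 3 SD over the compound average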;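 also: 0% = DMSO untreated cells without growth and 100% = 10 µM 1-NA-PP1 full growth; higher means more yeast growth rescued from 5-FOA killing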); details: S. cerevisiae cbk1-as DSE1-URA3 strain, 5-FOA growth OD615, 2 d; at 50 µM; hits give high values

O=C(c1ccc(CN2CCc3ccccc3C2)cc1)N1CCCCC1
inactive: growth inhibition [1] 4.87% | growth inhibition [2] 3.72% | viability increase [3] -2.43% | viability [4] 94.2% | viability [5] 93.9% | inhibition [6] 3.59% | RAM network inhibition [7] 4.9%

O=C1NC(=O)C(CC(=O)N(Cc2ccco2)C2(C(=O)NC3CCCCC3)CCCCC2)N1 (stereo not drawn)
inactive: growth inhibition [1] -7.57% | growth inhibition [2] -7.79% | viability increase [3] -2.17% | viability [4] 104% | viability [5] 93.4% | inhibition [6] -0.005% | RAM network inhibition [7] 2.23%

Clc1ccc2nc3ccccn3c2c1
inactive: growth inhibition [1] -6.63% | growth inhibition [2] -5.02% | viability increase [3] -4.02% | viability [4] 109% | viability [5] 106% | inhibition [6] 1.56% | RAM network inhibition [7] 2.48%

CCOC(=O)N1CCN(C(=O)C2CCN(C(=O)c3cc4sccc4n3CC)CC2)CC1
inactive: growth inhibition [1] -16.3% | growth inhibition [2] -18.7% | viability increase [3] -3.05% | viability [4] 91.7% | viability [5] 98.9% | inhibition [6] 0.825% | RAM network inhibition [7] 3.06%

O=S(=O)(NC1CCCCC1)c1ccc(Br)cc1
inactive: growth inhibition [1] 2.22% | growth inhibition [2] 1.47% | viability increase [3] -2.36% | viability [4] 89.3% | viability [5] 89.8% | inhibition [6] 0.065% | RAM network inhibition [7] 2.96%

O=C(c1cnn2c(C(F)(F)F)cc(-c3ccccc3)nc12)N1CCOCC1
inactive: growth inhibition [1] -14.6% | growth inhibition [2] -10% | viability increase [3] -2.81% | viability [4] 103% | viability [5] 99.8% | inhibition [6] 0.505% | RAM network inhibition [7] -1.1%

O=C(CCCN1C(=O)CSc2ncccc21)N1CCN(Cc2ccccc2)CC1
inactive: growth inhibition [1] -1.92% | growth inhibition [2] -2.68% | viability increase [3] -2.06% | viability [4] 92.4% | viability [5] 91.7% | inhibition [6] 2.33% | RAM network inhibition [7] 2.55%

CC(C)c1nnc(NC(=O)c2cccs2)s1
inactive: growth inhibition [1] -15% | growth inhibition [2] -8.46% | viability increase [3] 0.84% | viability [4] 95.5% | viability [5] 86.4% | inhibition [6] 1.23% | RAM network inhibition [7] 6.85%

Cc1ccccc1N1C(=O)c2sc3nc4c(c(=O)n3c2C1=O)CCC4
inactive: growth inhibition [1] 4.62% | growth inhibition [2] 25.2% | viability increase [3] -4.72% | viability [4] 97% | viability [5] 96.8% | inhibition [6] 1.5% | RAM network inhibition [7] 2.56%

COCCSc1nc2c(c(=O)[nH]c(=O)n2C)n1CCC(C)C
inactive: growth inhibition [1] -19.7% | growth inhibition [2] -18.9% | viability increase [3] -1.88% | viability [4] 103% | viability [5] 97.3% | inhibition [6] 1.55% | RAM network inhibition [7] 2.8%

O=C(NCCCN1CCOCC1)c1ccco1
inactive: growth inhibition [1] -9.93% | growth inhibition [2] -3.09% | viability increase [3] -0.94% | viability [4] 98.8% | viability [5] 96.2% | inhibition [6] 0.23% | RAM network inhibition [7] 2.27%

CCN(CC)S(=O)(=O)c1cc(C(=O)Oc2ccccc2OC)ccc1OC
inactive: growth inhibition [1] 4.58% | growth inhibition [2] 2.38% | viability increase [3] -0.11% | viability [4] 86.1% | viability [5] 85.6% | inhibition [6] 1.38% | RAM network inhibition [7] 3.93%

COc1cccc(C2NC(=O)NC(C)=C2C(=O)Nc2ccc(C)cc2)c1 (stereo not drawn)
inactive: growth inhibition [1] -9.18% | growth inhibition [2] -12% | viability increase [3] 1.54% | viability [4] 106% | viability [5] 97.6% | inhibition [6] 0.285% | RAM network inhibition [7] 3.39%

O=C(c1ccc(CS(=O)(=O)c2c(Cl)cccc2Cl)o1)N1CCCC1
inactive: growth inhibition [1] -1.83% | growth inhibition [2] -21% | viability increase [3] -1.96% | viability [4] 103% | viability [5] 93.2% | inhibition [6] 2.21% | RAM network inhibition [7] -0.84%

Cc1ccc(-n2nnc3c(=O)n(CC(=O)OCc4ccccc4)cnc32)cc1
inactive: growth inhibition [1] -3.74% | growth inhibition [2] -5.4% | viability increase [3] -2.06% | viability [4] 92.6% | viability [5] 91.1% | inhibition [6] 2.02% | RAM network inhibition [7] 6.18%

CCOC(=O)CC1C(=O)NCCN1C(=O)c1cc2c(=O)n3cccc(C)c3nc2s1 (stereo not drawn)
inactive: growth inhibition [1] -11% | growth inhibition [2] -11.3% | viability increase [3] -3.53% | viability [4] 98% | viability [5] 98.8% | inhibition [6] -0.035% | RAM network inhibition [7] -1.37%

CC1CCN(CC(=O)N2c3ccccc3CCc3ccccc32)CC1
inactive: growth inhibition [1] -14.5% | growth inhibition [2] -19.2% | viability increase [3] -1.57% | viability [4] 87.5% | viability [5] 90% | inhibition [6] 4.08% | RAM network inhibition [7] 4.24%

COc1ccc(OCc2nnc(SCC(=O)O)n2N)cc1
inactive: growth inhibition [1] -6.54% | growth inhibition [2] 5.32% | viability increase [3] 1.25% | viability [4] 106% | viability [5] 94.8% | inhibition [6] 0.66% | RAM network inhibition [7] -2.27%

O=C(Nc1c(F)cc(F)cc1Br)c1cc(-c2ccc(O)cc2)on1
inactive: growth inhibition [1] -17.7% | growth inhibition [2] 5.22% | viability increase [3] -4.92% | viability [4] 92% | viability [5] 85.4% | inhibition [6] 0.53% | RAM network inhibition [7] -0.21%

Cc1csc(C(C#N)C(=O)c2cc3ccccc3o2)n1 (stereo not drawn)
inactive: growth inhibition [1] -21.6% | growth inhibition [2] -8.8% | viability increase [3] -0.75% | viability [4] 93.7% | viability [5] 85.3% | inhibition [6] 2.67% | RAM network inhibition [7] 0.32%

O=C(CSc1nc2c(c(=O)n1-c1ccc(F)cc1)SCC2)NCc1ccco1
inactive: growth inhibition [1] 8.53% | growth inhibition [2] 14.1% | viability increase [3] -2.1% | viability [4] 102% | viability [5] 103% | inhibition [6] 1.21% | RAM network inhibition [7] 7.3%

Cc1c(NS(=O)(=O)c2ccccc2)cc(Cl)c(O)c1C
inactive: growth inhibition [1] -9.11% | growth inhibition [2] -4.86% | viability increase [3] -5.19% | viability [4] 90.9% | viability [5] 93.5% | inhibition [6] 0.695% | RAM network inhibition [7] 6.75%

CCCCNC(=O)c1cc2c(=O)n3cccc(C)c3nc2n1C
inactive: growth inhibition [1] -8.58% | growth inhibition [2] -6.39% | viability increase [3] -4.36% | viability [4] 89.4% | viability [5] 87.5% | inhibition [6] 0.93% | RAM network inhibition [7] 2.87%

Cc1ccc(Cn2ccc(NC(=O)c3cc(C(C)C)on3)n2)cc1
inactive: growth inhibition [1] -13.5% | growth inhibition [2] 5.14% | viability increase [3] 0.94% | viability [4] 97.1% | viability [5] 95.1% | inhibition [6] 1.97% | RAM network inhibition [7] 4.18%
